Data published in ChEMBL document CHEMBL1122501, “Potential antiatherosclerotic agents. 2. (Aralkylamino)- and (alkylamino) benzoic acid analogues of cetaben” (1983).

How the values were obtained:
[1] = biological target: T1, Sterol O-acyltransferase 1 (Rattus norvegicus) (UniProt O70536); test: In vitro inhibitory activity against acyl coenzyme A:cholesterol acyltransferase (ACAT); parameters: concentration or dose not given beside the values; conditions: concentration not given here
T1 sequence (whole entry): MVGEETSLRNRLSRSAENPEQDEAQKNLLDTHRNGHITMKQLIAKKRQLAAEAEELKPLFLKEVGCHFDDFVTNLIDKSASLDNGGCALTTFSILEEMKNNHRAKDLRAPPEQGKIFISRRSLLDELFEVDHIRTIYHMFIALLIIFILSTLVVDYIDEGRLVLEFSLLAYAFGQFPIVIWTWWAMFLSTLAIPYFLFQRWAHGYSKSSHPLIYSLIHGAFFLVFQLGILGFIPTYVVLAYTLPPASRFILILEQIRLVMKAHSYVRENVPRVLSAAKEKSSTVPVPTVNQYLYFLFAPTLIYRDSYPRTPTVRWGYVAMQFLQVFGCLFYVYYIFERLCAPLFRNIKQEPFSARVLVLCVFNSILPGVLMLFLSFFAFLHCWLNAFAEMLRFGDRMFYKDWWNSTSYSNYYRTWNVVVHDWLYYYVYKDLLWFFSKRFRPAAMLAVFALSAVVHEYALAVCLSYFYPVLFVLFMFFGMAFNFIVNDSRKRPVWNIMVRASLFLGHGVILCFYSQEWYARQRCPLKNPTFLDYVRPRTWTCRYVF
Summary of the method: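 ACAT enzyme from rat adrenal homogenate in 0.2 M KH2PO4 buffer pH 7.4, 1000g 15 min 5 °C supernatant (microsomal fraction). Supernatant + BSA (50 mg/mL) + compound at final 5.2 μg/mL + buffer preincubated 10 min 37 °C; [14C]oleoyl-CoA (0.4 μCi) added, 30 min 37 °C. Lipids extracted, TLC; cholesteryl ester zone counted. Mean % inhibition vs no-compound control; Student's t test.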

Rattus norvegicus [2] = test: In vivo Triglyceride lowering activity at dose as 0.025% of the diet.; format: functional
Summary of the method: (§1)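 Male CFE or CD-1 Sprague-Dawley rats, 140-150 g; 8 per control group, 4 per test group. Compound mixed into ground chow (w/w) via MeOH-CHCl3 (1:3) solution, solvent evaporated; controls got solvent-treated chow. Fed ad libitum 5 days, food intake monitored, killed fed and bled. Serum sterols and triglycerides by adapted autoanalyzer methods; mean percent of control, Student's t test.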

Rattus norvegicus [3] = test: In vivo Sterol lowering activity at dose as 0.025 % of the diet; format: functional; summary of the method: as §1
Rattus norvegicus [4] = test: In vivo Sterol lowering activity at dose as 0.05 % of the diet; format: functional; summary of the method: as §1
Rattus norvegicus [5] = test: In vivo sterol lowering activity dosed at 0.10 % of the diet; format: functional; summary of the method: as §1
Rattus norvegicus [6] = test: In vivo triglyceride lowering activity dosed at 0.05 % of the diet; format: functional; summary of the method: as §1
Rattus norvegicus [7] = test: In vivo triglyceride lowering activity dosed at 0.10 % of the diet; format: functional; summary of the method: as §1
Rattus norvegicus [8] = test: In vivo Triglyceride lowering activity at dose as 0.025% of the diet; format: functional; summary of the method: as §1
Rattus norvegicus [9] = test: In vivo Sterol lowering activity at dose as 0.025 % of the diet.; format: functional; summary of the method: as §1
Rattus norvegicus [10] = test: In vivo Sterol lowering activity at dose as 0.10 % of the diet.; format: functional; summary of the method: as §1
Rattus norvegicus [11] = test: In vivo Triglyceride lowering activity at dose as 0.05 % of the diet.; format: functional; summary of the method: as §1
Rattus norvegicus [12] = test: In vivo triglyceride lowering activity, dosed at 0.10 % of the diet.; format: functional; summary of the method: as §1
Rattus norvegicus [13] = test: In vivo Triglyceride lowering activity at dose as 0.017 % of the diet.; format: functional; summary of the method: as §1
Rattus norvegicus [14] = test: In vivo Sterol lowering activity at dose as 0.017 % of the diet.; format: functional; summary of the method: as §1
Rattus norvegicus [15] = test: In vivo Sterol lowering activity at dose as 0.05 % of the diet.; format: functional; summary of the method: as §1
Rattus norvegicus [16] = test: In vivo Triglyceride lowering activity at dose as 0.025 % of the diet; format: functional; summary of the method: as §1
Rattus norvegicus [17] = test: In vivo Triglyceride lowering activity at dose as 0.017 % of the diet; format: functional; summary of the method: as §1
Rattus norvegicus [18] = test: In vivo Sterol lowering activity at dose as 0.017 % of the diet; format: functional; summary of the method: as §1
Rattus norvegicus [19] = test: In vivo triglyceride lowering activity, dosed at 0.03 % of the diet; format: functional; summary of the method: as §1
Rattus norvegicus [20] = test: In vivo Triglyceride lowering activity at dose as 0.025 % of the diet.; format: functional; summary of the method: as §1

Row | SMILES | inhibition [1] | Diet (Rattus norvegicus [4]) | serum sterol, percent of control (Rattus norvegicus [5]) | Diet (Rattus norvegicus [6]) | serum triglycerides, percent of control (Rattus norvegicus [7]) | Diet (Rattus norvegicus [9]) | serum sterol, percent of control (Rattus norvegicus [10]) | Diet (Rattus norvegicus [11]) | Diet (Rattus norvegicus [12]) | Diet (Rattus norvegicus [13]) | Diet (Rattus norvegicus [15]) | further results
1 | CCOC(=O)c1ccc(NCCCCCCc2ccccc2)cc1 | 41% | 84% | 82% | 45% | 43% | – | – | – | – | – | – | Diet (Rattus norvegicus [2]): 59%; Diet (Rattus norvegicus [3]): 89%
2 | O=C(O)c1ccc(NCCCCCCCCCc2ccccc2)cc1 | < 28% | 96% | 92% | <58% | <68% | – | – | – | – | – | – | Diet (Rattus norvegicus [8]): <50%; Diet (Rattus norvegicus [3]): 96%
3 | CCOC(=O)c1ccc(NCCCCCCCCc2ccccc2)cc1 | < 50% | 96% | 98% | <65% | <54% | – | – | – | – | – | – | Diet (Rattus norvegicus [8]): <61%; Diet (Rattus norvegicus [3]): 88%
4 | O=C(O)c1ccc(NCCCCCc2ccccc2)cc1 | 26% | 84% | – | – | – | 95% | 108% | 78% | 89% | – | – | Diet (Rattus norvegicus [2]): 96%
5 | O=C(O)c1ccc(NCCc2cccs2)cc1 | 5% | – | – | – | – | – | 88% | 97% | 103% | 121% | 81% | Diet (Rattus norvegicus [14]): 74%
6 | O=C(O)c1ccc(NCc2ccccc2)cc1 | 2% | 86% | 87% | 62% | 65% | – | – | – | – | 92% | – | Diet (Rattus norvegicus [14]): 101%
7 | O=C(O)c1ccc(NCCc2ccc(OCc3ccccc3)cc2)cc1 | 18% | – | – | – | – | 100% | – | 81% | 84% | – | 103% | Diet (Rattus norvegicus [16]): 70%; Diet (Rattus norvegicus [10]): 86%
8 | CCOC(=O)c1ccc(NCc2ccc(OCc3ccccc3)cc2)cc1 | 45% | – | 91% | 85% | – | – | – | – | 92% | 97% | 100% | Diet (Rattus norvegicus [14]): 105%
9 | CCOC(=O)c1ccc(NCCc2cccc3ccccc23)cc1 | 9% | – | – | – | 73% | – | 94% | 80% | – | 112% | 103% | Diet (Rattus norvegicus [14]): 98%
10 | CCCCCCCOc1ccc(CNc2ccc(C(=O)O)cc2)cc1 | < 24% | <84% | <84% | <70% | <72% | – | – | – | – | – | – | Serum triglycerides, % of control (Rattus norvegicus [17]): 95%; Diet (Rattus norvegicus [18]): 100%
11 | O=C(O)c1ccc(NCc2ccc(OCc3ccccc3)cc2)cc1 | 16% | – | – | 85% | 89% | 93% | 97% | – | – | 91% | 98% | –
12 | CCOC(=O)c1ccc(NCc2ccccc2)cc1 | 45% | 90% | 86% | – | – | – | – | – | 78% | 97% | – | serum triglycerides, percent of control (Rattus norvegicus [19]): 88%; Diet (Rattus norvegicus [14]): 108%
13 | CCOC(=O)c1ccc(NCCCc2ccccc2OC)cc1 | 64% | – | – | – | – | 96% | 107% | 66% | 74% | – | 107% | Diet (Rattus norvegicus [16]): 61%
14 | O=C(O)c1ccc(NCCCCCCCCCCc2ccccc2)cc1 | < 44% | 89% | <87% | 88% | 81% | – | – | – | – | – | – | Diet (Rattus norvegicus [8]): <79%; Diet (Rattus norvegicus [3]): <87%
15 | CCOC(=O)c1ccc(NCCc2cccs2)cc1 | 49% | – | 86% | – | – | – | – | 94% | 69% | 81% | 90% | Diet (Rattus norvegicus [18]): 86%
16 | CCCCCCCCCCc1ccc(CNc2ccc(C(=O)O)cc2)cc1 | < 51% | <88% | <78% | 113% | 114% | – | – | – | – | – | – | Serum triglycerides, % of control (Rattus norvegicus [17]): 100%; Diet (Rattus norvegicus [18]): 99%
17 | CCOC(=O)c1ccc(NCCCCCc2ccccc2)cc1 | 69% | 85% | – | 66% | 62% | 92% | 90% | – | – | – | – | Diet (Rattus norvegicus [2]): 84%
18 | O=C(O)c1ccc(NCCCCCCCCCCCc2ccccc2)cc1 | < 24% | <76% | <83% | <69% | <74% | – | – | – | – | – | – | Diet (Rattus norvegicus [8]): <68%; Diet (Rattus norvegicus [3]): 83%
19 | CCOC(=O)c1ccc(NCCCCc2cccs2)cc1 | 56% | – | – | – | – | 94% | 90% | 96% | 99% | – | 97% | Diet (Rattus norvegicus [2]): 89%
20 | CCOC(=O)c1ccc(NCCCCCCCc2ccccc2)cc1 | < 54% | 89% | 89% | <82% | <72% | – | – | – | – | – | – | Diet (Rattus norvegicus [8]): <84%; Diet (Rattus norvegicus [3]): 90%
21 | O=C(O)c1ccc(NCCc2cccc3ccccc23)cc1 | – | – | – | 67% | 63% | – | 93% | – | – | 89% | 108% | Diet (Rattus norvegicus [14]): 108%
22 | CCCCCCCCCCCCCOc1ccc(CNc2ccc(C(=O)O)cc2)cc1 | < 36% | 100% | 81% | <65% | <56% | – | – | – | – | – | – | Serum triglycerides, % of control (Rattus norvegicus [17]): <62%; Diet (Rattus norvegicus [18]): 100%
23 | CCCCCCCOc1ccc(CNc2ccc(C(=O)OCC)cc2)cc1 | – | <86% | 90% | <76% | <80% | – | – | – | – | – | – | Serum triglycerides, % of control (Rattus norvegicus [17]): 88%; Diet (Rattus norvegicus [18]): 100%
24 | CCOC(=O)c1ccc(NCCCc2ccc(OCc3ccccc3)cc2)cc1 | 50% | – | – | 46% | 56% | 86% | – | – | – | – | 86% | Diet (Rattus norvegicus [16]): 56%; Diet (Rattus norvegicus [10]): 96%
25 | CCOC(=O)c1ccc(NCc2ccc(-c3ccccc3)cc2)cc1 | 19% | 94% | – | – | 52% | 102% | 94% | 76% | – | – | – | Diet (Rattus norvegicus [20]): 74%
26 | O=C(O)c1ccc(NCCc2ccc(F)cc2)cc1 | 0% | – | – | 50% | 54% | 104% | 91% | – | – | – | 86% | Diet (Rattus norvegicus [16]): 72%
27 | O=C(O)c1ccc(NCCCCc2cccs2)cc1 | 10% | – | – | – | – | – | 77% | 89% | 90% | 94% | 98% | Diet (Rattus norvegicus [14]): 90%
28 | O=C(O)c1ccc(NCCc2ccccc2)cc1 | 9% | – | 88% | – | 48% | 90% | – | 70% | – | – | 84% | Diet (Rattus norvegicus [16]): 64%
29 | COc1ccc(CNc2ccc(C(=O)O)cc2)cc1 | 5% | – | – | – | 60% | 91% | 94% | 76% | – | – | 95% | Diet (Rattus norvegicus [16]): 69%
30 | O=C(O)c1ccc(NCCCCCCc2ccccc2)cc1 | 17% | 85% | – | 46% | 40% | – | 86% | – | – | – | – | Diet (Rattus norvegicus [8]): 52%; Diet (Rattus norvegicus [3]): 83%
